Our source for the IC50 and inhibition values is ChEMBL document CHEMBL5696442, “Discovery of type II inhibitors of TGFβ-activated kinase 1 (TAK1) and mitogen-activated protein kinase kinase kinase kinase 2 (MAP4K2)” (J Med Chem, 2015).

Broadly, the IC50 is the concentration that inhibits the measured activity by half. As a reminder, the inhibition is the drop in the measured response relative to a control, in per cent.

The structures appear in SMILES notation. Where only a bound is given, the exact number is not on record here.

In assay [1] the target is T1, Mitogen-activated protein kinase 9 (Homo sapiens, UniProt P45984). The assay can be described thus: Inhibition of JNK2 (unknown origin) Lys2 labeling site by KiNativ Profiling analysis.
Target sequence in this assay (P45984 whole entry): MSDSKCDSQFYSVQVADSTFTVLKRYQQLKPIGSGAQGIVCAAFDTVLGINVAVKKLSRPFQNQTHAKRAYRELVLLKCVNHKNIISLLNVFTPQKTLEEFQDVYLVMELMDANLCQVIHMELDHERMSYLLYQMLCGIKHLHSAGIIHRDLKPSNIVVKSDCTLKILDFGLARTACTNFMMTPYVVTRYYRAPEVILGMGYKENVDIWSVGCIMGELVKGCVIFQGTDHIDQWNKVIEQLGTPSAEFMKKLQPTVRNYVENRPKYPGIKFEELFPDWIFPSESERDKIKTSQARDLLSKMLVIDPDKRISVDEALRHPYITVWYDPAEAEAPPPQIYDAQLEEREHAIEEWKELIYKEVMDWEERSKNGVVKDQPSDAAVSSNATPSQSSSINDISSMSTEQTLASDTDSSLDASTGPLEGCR
Assay [2] concerns the target Serine/threonine-protein kinase Chk2 (Homo sapiens) (UniProt O96017). Nature of the assay: Inhibition of CHK2 Lys1 labeling site in human A-375 cells at 5 uM by KiNativ Profiling analysis relative to control. It is filed as cell-based. Put shortly: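 Live A375 melanoma cells were treated with compound at 5 or 0.5 μM. The cells were then lysed, and the lysates were labeled with a lysine-reactive ATP or ADP-biotin acyl probe (KiNativ). Inhibition is the compound's protection of each kinase labeling-site peptide from probe labeling, relative to untreated control.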

In assay [3] the target is Mitogen-activated protein kinase 14 (Homo sapiens, UniProt Q16539). Nature of the assay: Inhibition of p38 alpha in human A-375 cells at 5 uM by KiNativ Profiling analysis relative to control. It is filed as cell-based.
Assay [4] addresses Serine/threonine-protein kinase PLK1 (Homo sapiens) (UniProt P53350). Nature of the assay: Inhibition of PLK1 Lys1 labeling site in human A-375 cells at 5 uM by KiNativ Profiling analysis relative to control. It is filed as cell-based.
Assay [5] has as its target T2, EKC/KEOPS complex subunit TP53RK (Homo sapiens) (UniProt Q96S44).
T2 sequence (whole entry): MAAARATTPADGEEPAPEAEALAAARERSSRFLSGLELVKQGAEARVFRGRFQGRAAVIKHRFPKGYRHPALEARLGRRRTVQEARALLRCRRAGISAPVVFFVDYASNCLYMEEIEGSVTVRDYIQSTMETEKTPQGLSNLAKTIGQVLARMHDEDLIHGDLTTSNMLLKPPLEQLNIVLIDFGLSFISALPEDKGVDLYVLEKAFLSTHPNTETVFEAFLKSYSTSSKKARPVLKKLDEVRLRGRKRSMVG
Nature of the assay: Inhibition of PRPK ATP Loop labeling site in human A-375 cells at 0.5 uM by KiNativ Profiling analysis relative to control. It is filed as cell-based.

For assay [6], the target named is T1, Mitogen-activated protein kinase 9. The assay can be described thus: Inhibition of JNK2 Lys2 labeling site in human A-375 cells at 0.05 uM by KiNativ Profiling analysis relative to control. It is filed as cell-based.
Target sequence in this assay (P45984 whole entry, looked up): as the sequence (P45984 whole entry) above
The target of assay [7] is Mitogen-activated protein kinase 7 (Homo sapiens) (UniProt Q13164). The assay can be described thus: Inhibition of Erk5 Lys2 labeling site in human A-375 cells at 0.5 uM by KiNativ Profiling analysis relative to control. It is filed as cell-based. Put shortly: (§1)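 Live A375 melanoma cells were treated with compound at 0.5 or 5 μM, then lysed. Lysates were labeled with a lysine-reactive ATP or ADP-biotin probe. The read-out was protection of each kinase probe-labeling site from labeling, relative to control.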

Assay [8] deals with T3, Aurora kinase A (Homo sapiens) (UniProt O14965).
T3 sequence (whole entry): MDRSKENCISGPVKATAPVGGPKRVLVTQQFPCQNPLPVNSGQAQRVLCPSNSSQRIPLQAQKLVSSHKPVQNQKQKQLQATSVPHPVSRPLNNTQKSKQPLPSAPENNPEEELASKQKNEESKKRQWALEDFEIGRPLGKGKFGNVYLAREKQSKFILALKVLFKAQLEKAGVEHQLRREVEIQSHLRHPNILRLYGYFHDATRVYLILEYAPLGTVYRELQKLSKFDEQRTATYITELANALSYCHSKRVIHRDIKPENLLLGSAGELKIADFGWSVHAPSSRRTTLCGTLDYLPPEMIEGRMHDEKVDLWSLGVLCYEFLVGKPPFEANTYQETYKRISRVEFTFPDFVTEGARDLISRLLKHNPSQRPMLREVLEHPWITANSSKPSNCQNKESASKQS
The assay can be described thus: Inhibition of AurA Lys2 labeling site in human A-375 cells at 5 uM by KiNativ Profiling analysis relative to control. It is filed as cell-based. An outline of the steps: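 Live A375 melanoma cells were treated with compound at 5 or 0.5 μM, then lysed. The lysates were labeled with a lysine-reactive ATP or ADP-biotin probe. Kinase protection from probe labeling was measured by KiNativ.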

The target in assay [9] is Protein kinase C alpha type (Homo sapiens) (UniProt P17252). Nature of the assay: Inhibition of PKCa Lys2 labeling site in human A-375 cells at 0.05 uM by KiNativ Profiling analysis relative to control. It is filed as cell-based.
Assay [10] has as its target Cyclin-dependent kinase 17 (Homo sapiens) (UniProt Q00537). The assay can be described thus: Inhibition of PCTAIRE2 Lys1 labeling site harbouring SKLTENLVALKEIR in human A-375 cells at 0.5 uM by KiNativ Profiling analysis relative to control. It is filed as cell-based.
Assay [11] concerns the target Serine/threonine-protein kinase 25 (Homo sapiens) (UniProt O00506). The assay can be described thus: Inhibition of YSK1 ACT labeling site in human A-375 cells at 0.5 uM by KiNativ Profiling analysis relative to control. It is filed as cell-based.
Assay [12] addresses Serine/threonine-protein kinase 26 (Homo sapiens) (UniProt Q9P289). The assay can be described thus: Inhibition of MST4 Lys2 labeling site in human A-375 cells at 5 uM by KiNativ Profiling analysis relative to control. It is filed as cell-based.
For assay [13], the target named is Serine/threonine-protein kinase 25 (Homo sapiens) (UniProt O00506). Nature of the assay: Inhibition of YSK1 Lys2 labeling site in human A-375 cells at 0.05 uM by KiNativ Profiling analysis relative to control. It is filed as cell-based.
Assay [14] has as its target T4, NUAK family SNF1-like kinase 2 (Homo sapiens) (UniProt Q9H093).
T4 sequence (whole entry): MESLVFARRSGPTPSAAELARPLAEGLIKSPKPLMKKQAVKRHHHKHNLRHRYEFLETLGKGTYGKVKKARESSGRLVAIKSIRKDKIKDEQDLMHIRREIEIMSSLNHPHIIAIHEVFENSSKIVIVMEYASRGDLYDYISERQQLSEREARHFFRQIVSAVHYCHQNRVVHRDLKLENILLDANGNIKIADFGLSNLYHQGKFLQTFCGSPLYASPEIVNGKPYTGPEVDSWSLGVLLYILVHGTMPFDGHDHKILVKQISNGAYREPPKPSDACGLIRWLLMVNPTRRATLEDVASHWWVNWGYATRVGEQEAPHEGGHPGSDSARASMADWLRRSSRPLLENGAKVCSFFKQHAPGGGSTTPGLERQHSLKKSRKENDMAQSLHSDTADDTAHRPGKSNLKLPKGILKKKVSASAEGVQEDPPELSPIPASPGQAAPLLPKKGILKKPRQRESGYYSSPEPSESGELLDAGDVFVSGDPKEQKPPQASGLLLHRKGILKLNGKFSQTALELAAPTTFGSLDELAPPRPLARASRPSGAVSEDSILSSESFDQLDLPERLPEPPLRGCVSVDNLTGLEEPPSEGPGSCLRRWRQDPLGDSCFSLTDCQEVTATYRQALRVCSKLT
The assay can be described thus: Inhibition of NuaK2 Lys1 labeling site in human A-375 cells at 0.5 uM by KiNativ Profiling analysis relative to control. It is filed as cell-based.

The target of assay [15] is STE20-like serine/threonine-protein kinase (Homo sapiens) (UniProt Q9H2G2). The assay can be described thus: Inhibition of SLK Lys1 labeling site in human A-375 cells at 0.05 uM by KiNativ Profiling analysis relative to control. It is filed as cell-based.
The target in assay [16] is Mitogen-activated protein kinase 7 (Homo sapiens) (UniProt Q13164). The assay can be described thus: Inhibition of Erk5 Lys2 labeling site in human A-375 cells at 5 uM by KiNativ Profiling analysis relative to control. It is filed as cell-based. Put shortly: as §1
Assay [17] concerns the target Tyrosine-protein kinase ABL1 (Homo sapiens, UniProt P00519). Nature of the assay: Inhibition of ABL Lys1 labeling site in human Huh-7 cell lysate at 1 uM by KiNativ Profiling analysis relative to control. It is filed as subcellular.

Sequence of Mitogen-activated protein kinase 7 (Homo sapiens) (Q13164 2-816 limits assumed): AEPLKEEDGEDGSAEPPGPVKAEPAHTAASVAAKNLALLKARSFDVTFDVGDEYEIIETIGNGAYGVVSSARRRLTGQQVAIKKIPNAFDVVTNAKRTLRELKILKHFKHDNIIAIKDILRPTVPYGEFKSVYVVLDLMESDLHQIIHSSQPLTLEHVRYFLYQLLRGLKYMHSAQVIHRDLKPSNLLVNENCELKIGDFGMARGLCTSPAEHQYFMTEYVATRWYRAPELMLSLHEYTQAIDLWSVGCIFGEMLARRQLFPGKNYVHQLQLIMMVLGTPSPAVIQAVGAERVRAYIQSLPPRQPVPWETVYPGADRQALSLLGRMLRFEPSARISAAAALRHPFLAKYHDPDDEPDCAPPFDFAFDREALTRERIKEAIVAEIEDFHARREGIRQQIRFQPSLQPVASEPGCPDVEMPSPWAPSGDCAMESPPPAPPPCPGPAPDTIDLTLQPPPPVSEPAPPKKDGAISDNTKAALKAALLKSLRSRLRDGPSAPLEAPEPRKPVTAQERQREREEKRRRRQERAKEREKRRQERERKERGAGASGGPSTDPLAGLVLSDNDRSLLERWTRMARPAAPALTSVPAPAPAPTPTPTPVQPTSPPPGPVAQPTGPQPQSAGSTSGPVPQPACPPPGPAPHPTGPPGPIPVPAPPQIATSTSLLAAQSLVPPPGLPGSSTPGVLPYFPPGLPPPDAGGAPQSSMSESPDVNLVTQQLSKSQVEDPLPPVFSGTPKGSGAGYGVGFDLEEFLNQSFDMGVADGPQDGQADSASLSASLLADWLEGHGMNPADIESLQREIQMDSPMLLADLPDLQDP
Sequence of Serine/threonine-protein kinase 25 (Homo sapiens) (O00506 whole entry, looked up): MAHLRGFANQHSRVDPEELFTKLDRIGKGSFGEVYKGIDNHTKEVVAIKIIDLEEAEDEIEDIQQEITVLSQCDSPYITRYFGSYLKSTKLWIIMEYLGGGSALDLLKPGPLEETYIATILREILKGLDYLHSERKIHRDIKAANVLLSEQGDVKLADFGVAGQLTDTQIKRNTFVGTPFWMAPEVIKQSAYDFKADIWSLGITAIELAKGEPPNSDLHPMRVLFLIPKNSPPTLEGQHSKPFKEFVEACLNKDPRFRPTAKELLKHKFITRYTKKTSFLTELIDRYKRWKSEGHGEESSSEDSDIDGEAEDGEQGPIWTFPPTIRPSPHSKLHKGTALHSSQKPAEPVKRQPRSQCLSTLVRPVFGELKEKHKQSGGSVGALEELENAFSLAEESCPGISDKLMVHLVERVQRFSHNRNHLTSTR
Sequence of Serine/threonine-protein kinase 26 (Homo sapiens) (Q9P289 2-416 limits assumed): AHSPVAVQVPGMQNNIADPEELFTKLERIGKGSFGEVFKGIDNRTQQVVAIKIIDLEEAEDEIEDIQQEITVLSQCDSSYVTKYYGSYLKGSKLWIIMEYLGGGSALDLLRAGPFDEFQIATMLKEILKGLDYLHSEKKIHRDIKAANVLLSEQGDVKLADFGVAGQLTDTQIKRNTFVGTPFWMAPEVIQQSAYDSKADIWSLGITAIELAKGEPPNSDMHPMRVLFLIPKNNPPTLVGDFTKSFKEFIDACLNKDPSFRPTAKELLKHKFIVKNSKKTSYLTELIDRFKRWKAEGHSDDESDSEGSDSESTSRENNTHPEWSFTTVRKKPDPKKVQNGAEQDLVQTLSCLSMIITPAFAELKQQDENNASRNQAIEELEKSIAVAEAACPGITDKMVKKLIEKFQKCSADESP
Sequence of Tyrosine-protein kinase ABL1 (P00519 whole entry): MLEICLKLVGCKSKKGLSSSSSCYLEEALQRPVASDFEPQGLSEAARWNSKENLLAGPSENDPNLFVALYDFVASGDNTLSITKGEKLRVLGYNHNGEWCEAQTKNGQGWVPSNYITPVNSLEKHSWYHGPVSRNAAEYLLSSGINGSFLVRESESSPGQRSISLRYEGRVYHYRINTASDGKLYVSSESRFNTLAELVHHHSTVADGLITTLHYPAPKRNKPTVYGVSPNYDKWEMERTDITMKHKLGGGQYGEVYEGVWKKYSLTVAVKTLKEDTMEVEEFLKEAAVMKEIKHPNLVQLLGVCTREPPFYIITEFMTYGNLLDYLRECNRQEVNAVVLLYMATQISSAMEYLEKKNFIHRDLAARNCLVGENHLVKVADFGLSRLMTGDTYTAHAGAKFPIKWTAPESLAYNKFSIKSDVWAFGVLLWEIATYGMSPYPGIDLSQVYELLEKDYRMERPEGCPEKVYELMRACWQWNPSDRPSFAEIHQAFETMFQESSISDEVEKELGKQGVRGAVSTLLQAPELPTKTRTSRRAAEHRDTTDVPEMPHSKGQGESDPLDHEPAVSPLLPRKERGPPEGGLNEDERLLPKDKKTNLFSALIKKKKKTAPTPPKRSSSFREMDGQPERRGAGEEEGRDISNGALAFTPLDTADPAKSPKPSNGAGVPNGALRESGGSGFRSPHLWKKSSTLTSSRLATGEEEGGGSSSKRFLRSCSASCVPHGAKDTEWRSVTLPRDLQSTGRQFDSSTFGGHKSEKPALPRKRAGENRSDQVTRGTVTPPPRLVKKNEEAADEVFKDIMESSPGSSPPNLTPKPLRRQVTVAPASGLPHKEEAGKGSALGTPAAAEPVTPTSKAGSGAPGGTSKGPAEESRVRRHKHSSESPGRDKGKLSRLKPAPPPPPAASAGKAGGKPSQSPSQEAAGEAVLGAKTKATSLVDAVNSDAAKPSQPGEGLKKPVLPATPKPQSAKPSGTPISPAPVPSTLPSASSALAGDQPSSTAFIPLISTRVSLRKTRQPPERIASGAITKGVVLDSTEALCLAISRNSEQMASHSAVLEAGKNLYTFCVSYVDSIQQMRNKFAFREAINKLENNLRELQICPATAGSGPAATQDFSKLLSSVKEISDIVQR
Sequence of Serine/threonine-protein kinase PLK1 (Homo sapiens) (P53350 whole entry): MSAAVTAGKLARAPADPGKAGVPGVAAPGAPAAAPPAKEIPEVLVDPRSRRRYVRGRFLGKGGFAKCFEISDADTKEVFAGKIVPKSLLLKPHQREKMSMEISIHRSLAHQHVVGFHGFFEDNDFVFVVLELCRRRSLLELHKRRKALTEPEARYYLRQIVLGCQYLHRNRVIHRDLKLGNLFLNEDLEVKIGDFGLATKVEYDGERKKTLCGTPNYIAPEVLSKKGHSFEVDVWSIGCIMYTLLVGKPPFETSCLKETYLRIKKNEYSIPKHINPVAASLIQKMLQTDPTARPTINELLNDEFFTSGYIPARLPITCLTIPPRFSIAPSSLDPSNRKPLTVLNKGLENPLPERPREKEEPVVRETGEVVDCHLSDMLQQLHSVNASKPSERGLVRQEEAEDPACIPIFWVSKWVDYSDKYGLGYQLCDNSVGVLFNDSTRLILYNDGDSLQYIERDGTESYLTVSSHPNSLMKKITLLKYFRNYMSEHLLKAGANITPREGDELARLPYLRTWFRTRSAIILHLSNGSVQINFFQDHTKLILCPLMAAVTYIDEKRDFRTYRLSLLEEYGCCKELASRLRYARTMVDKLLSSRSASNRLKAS

For `CCN1CCN(Cc2ccc(NC(=O)c3ccc(C)c(/C=C/c4cnc5[nH]ccc5c4OC)c3)cc2C(F)(F)F)CC1`, the IC50 in [1] was more than 10 µM. Moreover, the inhibition in [2] is 11.5%; in assay [3], 83.3%; in [4] it was 5.7%; in [5] it was 9.6%; in [6], 23.9%; in assay [7], 14%. Also, the inhibition in assay [8] was determined as 19.3%; in [9], 58%; in assay [10], 11.3%; in [11] it was 18.3%; in [12], 20.9%; in [13], 9.1%. The inhibition in assay [14] stood at 6.4%; in assay [15], 2.2%; in assay [16], 8.7%.
For the compound `CNc1cc(Oc2cc(C(=O)Nc3cc(-n4cnc(C)c4)cc(C(F)(F)F)c3)ccc2C)ncn1`, in [17], the inhibition came out at 51.8%.
In assay [1], `CCN1CCN(Cc2ccc(NC(=O)c3ccc(C)c(Oc4ccnc5[nH]ccc45)c3)cc2C(F)(F)F)CC1` registered an IC50 of more than 10 µM. The inhibition is 5.1% in assay [2]; 53.3% in assay [3]; -7.3% in assay [4]; 9.2% in assay [5]; 50.3% in assay [6]; 6.8% in assay [7]. Also, the inhibition is -0.8% in assay [8]; 45.3% in assay [9]; 31.7% in assay [10]; 31.3% in assay [11]; 15.4% in assay [12]; -0.7% in [13]. Further, the inhibition in assay [14] was 9.4%; in [15], 13%; in assay [16], 7.8%.
As to `CNc1cc(Oc2cc(C(=O)Nc3cc(N4CCN(C)CC4)cc(C(F)(F)F)c3)ccc2C)ncn1`, the inhibition in [17] worked out at 48.4%.
